Results on four compounds are retold here after ChEMBL document CHEMBL1153376, “Lipophilic lysine-spermine conjugates are potent polyamine transport inhibitors for use in combination with a polyamine biosynthesis inhibitor” (J Med Chem, 2009).

Assay [1] is filed under the species Mus musculus. The assay is described as follows: Antitumor activity against 7,12-dimethylbenz(alpha)anthracene-induced squamous cell carcinoma in FVB/N transgenic mouse model expressing K6/ODC gene assessed as tumor growth inhibition after 4 weeks. It counts as functional, organism-based.
For assay [2], the target named is Diamine acetyltransferase 1 (Homo sapiens) (UniProt P21673). The assay can be described thus: Inhibition of spermidine/spermine N1-acetyltransferase activity in human SK-MEL cells at 10 uM after 24 hrs relative to control. It counts as cell-based. Also noted: scale not given: the % may be the effect or the level left. In a few lines: (§1)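 SK-Mel human melanoma cells exposed to 10 µM agent alone for 24 h. Enzyme activity (ODC; SSAT) measured and expressed as % of untreated control.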

Assay [3] addresses T1, Ornithine decarboxylase (Homo sapiens) (UniProt P11926).
T1 sequence (whole entry): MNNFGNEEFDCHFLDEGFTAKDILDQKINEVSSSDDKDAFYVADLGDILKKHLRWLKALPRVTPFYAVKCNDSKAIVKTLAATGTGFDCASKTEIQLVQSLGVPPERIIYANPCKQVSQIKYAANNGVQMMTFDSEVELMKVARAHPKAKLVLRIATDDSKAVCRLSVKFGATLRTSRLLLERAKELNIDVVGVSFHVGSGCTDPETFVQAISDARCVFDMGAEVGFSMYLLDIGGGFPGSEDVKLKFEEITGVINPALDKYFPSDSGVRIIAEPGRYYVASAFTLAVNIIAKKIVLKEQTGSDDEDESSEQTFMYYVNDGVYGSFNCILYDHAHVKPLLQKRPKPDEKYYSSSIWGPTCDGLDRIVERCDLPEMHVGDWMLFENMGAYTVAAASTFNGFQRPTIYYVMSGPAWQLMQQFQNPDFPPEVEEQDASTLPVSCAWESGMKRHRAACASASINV
The assay can be described thus: Inhibition of ornithine decarboxylase activity in human SK-MEL cells at 10 uM after 24 hrs relative to control. It counts as cell-based. Also noted: scale not given: the % may be the effect or the level left. In outline:
as §1

Assay [4] relates to MDA-MB-231. The assay is described as follows: Inhibition of [2,9-3H]spermidine uptake in human MDA-MB-231 cells after 15 mins by Lineweaver-Burke plot analysis. It counts as functional, cell-based. In outline:
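Cells then washed three times in cold PBS and lysed in 0.1% SDS, and lysates scintillation-counted. Four substrate concentrations (0.3–3 µM) and five inhibitor concentrations (0.01–1.0 µM) plus control. Ki from slopes of Lineweaver-Burke plots against inhibitor concentration (Ki = y-intercept/slope).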

Assay [5] concerns MDA-MB-231. The assay is described as follows: Cytotoxicity against human MDA-MB-231 cells after 6 days by MTS/PMS dye assay. The conditions noted are these: MDA-MB-231, 144 h.
Assay [6] deals with Mus musculus. The assay can be described thus: Antitumor activity against 7,12-dimethylbenz(alpha)anthracene-induced squamous cell carcinoma in FVB/N transgenic mouse model expressing K6/ODC gene assessed as tumor growth inhibition at 0.5 mg/kg, ip administered twice daily after 4 weeks. It counts as functional, organism-based. Also noted: dose 0.5 mg/kg.

Activity calls are given as the source filed them. The rule behind the calls is not given here.

Diamine acetyltransferase 1 (Homo sapiens), sequence (P21673 whole entry): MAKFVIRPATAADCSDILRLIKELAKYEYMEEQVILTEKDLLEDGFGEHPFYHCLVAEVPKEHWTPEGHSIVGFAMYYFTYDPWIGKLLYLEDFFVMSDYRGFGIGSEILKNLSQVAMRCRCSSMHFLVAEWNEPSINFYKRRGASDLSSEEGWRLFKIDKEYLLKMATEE

For the compound `NCCCC(N)(C(=O)O)C(F)F` (centres undefined), the outcome in the assay filed under Mus musculus [1] was Active.

For the compound `CCCCCCCC(=O)NCCCC[C@H](N)C(=O)NCCCNCCCCNCCCN`, the Activity in assay [2] worked out at 40%; in assay [3], 110%.

The Ki is the equilibrium dissociation constant of an inhibitor or competing ligand from its target. For the compound `CCCCCCCCCCCCCCCC(=O)NCCCC[C@H](N)C(=O)NCCCNCCCCNCCCN`, the Activity in assay [2] was found to be 40%; in assay [3] it was 46%. This compound came in with a Ki in the assay on MDA-MB-231 [4] of 7.5 nM.

As usually defined, the IC50 is the concentration that inhibits the measured activity by half. As for `CCCCCCCCCCCCCCCC(=O)NCCCC[C@@H](N)C(=O)NCCCNCCCCNCCCN` [AMXT-1501], in the assay with MDA-MB-231 [5], the IC50 amounted to 57000 nM. In the assay with Mus musculus [6], the outcome was Active. Further, the Ki in the assay on MDA-MB-231 [4] stood at 10.5 nM.
